Tests used:
Cyperus iria [1] = experiment: Post-emergence herbicidal activity against Cyperus iria assessed as growth inhibition at 75 g ai/ha measured 15 days post compound treatment under green house conditions; type: functional; conditions: 360 h, read-out: GI
Summary of the method: (§1)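 Compounds formulated as 100 g/L emulsifiable concentrate (DMF solvent, Tween-80 emulsifier), diluted with water, sprayed post-emergence on pot-grown weeds in clay soil (pH 6.5, 1.6% organic matter). Seeds sown 1-3 cm deep, grown at 15-30 °C. Dicots were treated at the 2-leaf stage and monocots at the 1-leaf stage. Untreated and DMF-treated controls were included. Injury was rated visually 15 days after treatment.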

Digitaria sanguinalis = experiment: Post-emergence herbicidal activity against Digitaria sanguinalis (hairy crabgrass) assessed as growth inhibition at 150 g ai/ha measured 15 days post compound treatment under green house conditions; type: functional; conditions: 360 h, read-out: GI; summary of the method: as §1
Rumex acetosa [2] = experiment: Post-emergence herbicidal activity against Rumex acetosa assessed as growth inhibition at 150 g ai/ha measured 15 days post compound treatment under green house conditions; type: functional; conditions: 360 h, read-out: GI; summary of the method: as §1
Rumex acetosa [3] = experiment: Post-emergence herbicidal activity against Rumex acetosa assessed as growth inhibition at 75 g ai/ha measured 15 days post compound treatment under green house conditions; type: functional; conditions: 360 h, read-out: GI; summary of the method: as §1
Eclipta prostrata [4] = experiment: Post-emergence herbicidal activity against Eclipta prostrata assessed as growth inhibition at 75 g ai/ha measured 15 days post compound treatment under green house conditions; type: functional; conditions: 360 h, read-out: GI; summary of the method: as §1
Amaranthus retroflexus [5] = experiment: Post-emergence herbicidal activity against Amaranthus retroflexus assessed as growth inhibition at 150 g ai/ha measured 15 days post compound treatment under green house conditions; type: functional; conditions: 360 h, read-out: GI; summary of the method: as §1
Eclipta prostrata [6] = experiment: Post-emergence herbicidal activity against Eclipta prostrata assessed as growth inhibition at 150 g ai/ha measured 15 days post compound treatment under green house conditions; type: functional; conditions: 360 h, read-out: GI; summary of the method: as §1
Cyperus iria [7] = experiment: Post-emergence herbicidal activity against Cyperus iria assessed as growth inhibition at 150 g ai/ha measured 15 days post compound treatment under green house conditions; type: functional; conditions: 360 h, read-out: GI; summary of the method: as §1
Polygonum humifusum [8] = experiment: Post-emergence herbicidal activity against Polygonum humifusum assessed as growth inhibition at 75 g ai/ha measured 15 days post compound treatment under green house conditions; type: functional; conditions: 360 h, read-out: GI; summary of the method: as §1
Amaranthus retroflexus [9] = experiment: Post-emergence herbicidal activity against Amaranthus retroflexus assessed as growth inhibition at 37.5 g ai/ha measured 15 days post compound treatment under green house conditions; type: functional; conditions: 360 h, read-out: GI; summary of the method: as §1
Amaranthus retroflexus [10] = experiment: Post-emergence herbicidal activity against Amaranthus retroflexus assessed as growth inhibition at 75 g ai/ha measured 15 days post compound treatment under green house conditions; type: functional; conditions: 360 h, read-out: GI; summary of the method: as §1
Polygonum humifusum [11] = experiment: Post-emergence herbicidal activity against Polygonum humifusum assessed as growth inhibition at 37.5 g ai/ha measured 15 days post compound treatment under green house conditions; type: functional; conditions: 360 h, read-out: GI; summary of the method: as §1
Galium aparine [12] = experiment: Post-emergence herbicidal activity against Galium aparine assessed as growth inhibition at 37.5 g ai/ha measured 15 days post compound treatment under green house conditions; type: functional; conditions: 360 h, read-out: GI; summary of the method: as §1
Chenopodium album [13] = experiment: Post-emergence herbicidal activity against Chenopodium album assessed as growth inhibition at 37.5 g ai/ha measured 15 days post compound treatment under green house conditions; type: functional; conditions: 360 h, read-out: GI; summary of the method: as §1
Echinochloa crus-galli = experiment: Post-emergence herbicidal activity against Echinochloa crus-galli (barnyard grass) assessed as growth inhibition at 150 g ai/ha measured 15 days post compound treatment under green house conditions; type: functional; conditions: 360 h, read-out: GI; summary of the method: as §1
Galium aparine [14] = experiment: Post-emergence herbicidal activity against Galium aparine assessed as growth inhibition at 75 g ai/ha measured 15 days post compound treatment under green house conditions; type: functional; conditions: 360 h, read-out: GI; summary of the method: as §1
Cerastium arvense [15] = experiment: Post-emergence herbicidal activity against Cerastium arvense assessed as growth inhibition at 37.5 g ai/ha measured 15 days post compound treatment under green house conditions; type: functional; conditions: 360 h, read-out: GI; summary of the method: as §1
Rumex acetosa [16] = experiment: Post-emergence herbicidal activity against Rumex acetosa assessed as growth inhibition at 37.5 g ai/ha measured 15 days post compound treatment under green house conditions; type: functional; conditions: 360 h, read-out: GI; summary of the method: as §1
Poa annua = experiment: Post-emergence herbicidal activity against Poa annua assessed as growth inhibition at 150 g ai/ha measured 15 days post compound treatment under green house conditions; type: functional; conditions: 360 h, read-out: GI; summary of the method: as §1
Polygonum humifusum [17] = experiment: Post-emergence herbicidal activity against Polygonum humifusum assessed as growth inhibition at 150 g ai/ha measured 15 days post compound treatment under green house conditions; type: functional; conditions: 360 h, read-out: GI; summary of the method: as §1
Chenopodium album [18] = experiment: Post-emergence herbicidal activity against Chenopodium album assessed as growth inhibition at 150 g ai/ha measured 15 days post compound treatment under green house conditions; type: functional; conditions: 360 h, read-out: GI; summary of the method: as §1
Cerastium arvense [19] = experiment: Post-emergence herbicidal activity against Cerastium arvense assessed as growth inhibition at 150 g ai/ha measured 15 days post compound treatment under green house conditions; type: functional; conditions: 360 h, read-out: GI; summary of the method: as §1
[20] = molecular target: T1, Acetolactate synthase, chloroplastic (Arabidopsis thaliana, UniProt P17597)
T1 sequence (P17597 whole entry): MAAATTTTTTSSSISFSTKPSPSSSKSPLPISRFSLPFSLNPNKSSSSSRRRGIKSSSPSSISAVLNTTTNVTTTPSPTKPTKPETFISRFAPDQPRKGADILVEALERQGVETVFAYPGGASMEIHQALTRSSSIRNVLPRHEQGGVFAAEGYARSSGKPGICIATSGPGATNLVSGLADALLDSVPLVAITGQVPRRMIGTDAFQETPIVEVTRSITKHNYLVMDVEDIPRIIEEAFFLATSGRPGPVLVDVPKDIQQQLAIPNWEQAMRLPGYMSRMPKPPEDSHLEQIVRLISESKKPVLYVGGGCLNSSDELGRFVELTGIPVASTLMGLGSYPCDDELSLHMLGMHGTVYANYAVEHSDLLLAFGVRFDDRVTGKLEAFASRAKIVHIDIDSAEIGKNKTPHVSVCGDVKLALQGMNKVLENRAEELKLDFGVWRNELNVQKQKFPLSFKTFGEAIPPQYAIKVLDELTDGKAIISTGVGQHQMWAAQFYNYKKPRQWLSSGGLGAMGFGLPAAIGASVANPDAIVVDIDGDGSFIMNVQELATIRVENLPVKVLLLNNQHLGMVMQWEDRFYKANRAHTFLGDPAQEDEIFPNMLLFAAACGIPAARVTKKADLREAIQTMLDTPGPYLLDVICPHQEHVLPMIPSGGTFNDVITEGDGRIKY

Eclipta prostrata [21] = experiment: Post-emergence herbicidal activity against Eclipta prostrata assessed as growth inhibition at 37.5 g ai/ha measured 15 days post compound treatment under green house conditions; type: functional; conditions: 360 h, read-out: GI; summary of the method: as §1
Cerastium arvense [22] = experiment: Post-emergence herbicidal activity against Cerastium arvense assessed as growth inhibition at 75 g ai/ha measured 15 days post compound treatment under green house conditions; type: functional; conditions: 360 h, read-out: GI; summary of the method: as §1
Brassica juncea = experiment: Post-emergence herbicidal activity against Brassica juncea assessed as growth inhibition at 150 g ai/ha measured 15 days post compound treatment under green house conditions; type: functional; conditions: 360 h, read-out: GI; summary of the method: as §1
Cyperus iria [23] = experiment: Post-emergence herbicidal activity against Cyperus iria assessed as growth inhibition at 37.5 g ai/ha measured 15 days post compound treatment under green house conditions; type: functional; conditions: 360 h, read-out: GI; summary of the method: as §1
Chenopodium album [24] = experiment: Post-emergence herbicidal activity against Chenopodium album assessed as growth inhibition at 75 g ai/ha measured 15 days post compound treatment under green house conditions; type: functional; conditions: 360 h, read-out: GI; summary of the method: as §1
Galium aparine [25] = experiment: Post-emergence herbicidal activity against Galium aparine assessed as growth inhibition at 150 g ai/ha measured 15 days post compound treatment under green house conditions; type: functional; conditions: 360 h, read-out: GI; summary of the method: as §1

SMILES	inhibition of growth at 75 g/ha (Cyperus iria [1]) [%]	inhibition of growth at 150 g/ha (Digitaria sanguinalis) [%]	inhibition of growth at 150 g/ha (Rumex acetosa [2]) [%]	inhibition of growth at 75 g/ha (Rumex acetosa [3]) [%]	inhibition of growth at 75 g/ha (Eclipta prostrata [4]) [%]	inhibition of growth at 150 g/ha (Amaranthus retroflexus [5]) [%]	inhibition of growth at 150 g/ha (Eclipta prostrata [6]) [%]	inhibition of growth at 150 g/ha (Cyperus iria [7]) [%]	inhibition of growth at 75 g/ha (Polygonum humifusum [8]) [%]	inhibition of growth at 37.5 g/ha (Amaranthus retroflexus [9]) [%]	inhibition of growth at 75 g/ha (Amaranthus retroflexus [10]) [%]	inhibition of growth at 37.5 g/ha (Polygonum humifusum [11]) [%]	inhibition of growth at 37.5 g/ha (Galium aparine [12]) [%]	inhibition of growth at 37.5 g/ha (Chenopodium album [13]) [%]	inhibition of growth at 150 g/ha (Echinochloa crus-galli) [%]	inhibition of growth at 75 g/ha (Galium aparine [14]) [%]	inhibition of growth at 37.5 g/ha (Cerastium arvense [15]) [%]	inhibition of growth at 37.5 g/ha (Rumex acetosa [16]) [%]	inhibition of growth at 150 g/ha (Poa annua) [%]	inhibition of growth at 150 g/ha (Polygonum humifusum [17]) [%]	also measured
Cc1nc(C(F)(F)F)cc2nc(S(=O)(=O)Nc3c(F)cccc3F)nn12	< 50	< 50	50	50	≥ 80	< 50	≥ 80	< 50	< 50	< 50	< 50	< 50	50	≥ 80	< 50	≥ 80	50	50	< 50	50	inhibition of growth at 150 g/ha (Chenopodium album [18]): ≥ 90%; inhibition of growth at 150 g/ha (Cerastium arvense [19]): 50%; Ki [20]: 70.6 µM; inhibition of growth at 37.5 g/ha (Eclipta prostrata [21]): 50%; inhibition of growth at 75 g/ha (Cerastium arvense [22]): 50%; inhibition of growth at 150 g/ha (Brassica juncea): ≥ 80%; inhibition of growth at 37.5 g/ha (Cyperus iria [23]): < 50%; inhibition of growth at 75 g/ha (Chenopodium album [24]): ≥ 80%; inhibition of growth at 150 g/ha (Galium aparine [25]): ≥ 80%
COC(=O)c1cccc(Cl)c1NS(=O)(=O)c1nc2c(Cl)c(C)nc(C)n2n1	50	< 50	50	50	50	50	≥ 50	50	50	50	50	50	≥ 80	≥ 80	< 50	≥ 80	< 50	50	< 50	50	inhibition of growth at 150 g/ha (Chenopodium album [18]): ≥ 80%; inhibition of growth at 150 g/ha (Cerastium arvense [19]): 50%; inhibition of growth at 37.5 g/ha (Eclipta prostrata [21]): 50%; inhibition of growth at 75 g/ha (Cerastium arvense [22]): 50%; inhibition of growth at 150 g/ha (Brassica juncea): ≥ 90%; inhibition of growth at 37.5 g/ha (Cyperus iria [23]): 50%; inhibition of growth at 75 g/ha (Chenopodium album [24]): ≥ 80%; inhibition of growth at 150 g/ha (Galium aparine [25]): ≥ 80%
Cc1nc(C(F)(F)F)cc2nc(S(=O)(=O)Nc3c(Cl)cccc3Cl)nn12	50	< 50	≥ 80	≥ 80	50	< 50	≥ 90	50	≥ 80	< 50	< 50	50	50	≥ 80	< 50	≥ 80	< 50	≥ 80	< 50	≥ 80	inhibition of growth at 150 g/ha (Chenopodium album [18]): ≥ 90%; inhibition of growth at 150 g/ha (Cerastium arvense [19]): 50%; Ki [20]: 5.02 µM; inhibition of growth at 37.5 g/ha (Eclipta prostrata [21]): 50%; inhibition of growth at 75 g/ha (Cerastium arvense [22]): 50%; inhibition of growth at 150 g/ha (Brassica juncea): ≥ 90%; inhibition of growth at 37.5 g/ha (Cyperus iria [23]): 50%; inhibition of growth at 75 g/ha (Chenopodium album [24]): ≥ 80%; inhibition of growth at 150 g/ha (Galium aparine [25]): ≥ 80%

Reference: ChEMBL document CHEMBL3046780, “Syntheses and herbicidal activity of new triazolopyrimidine-2-sulfonamides as acetohydroxyacid synthase inhibitor” (Bioorg Med Chem, 2010)
